Rows were chosen to be rich in hits. Some 1.4% of all compounds tested hit in one or more screens of this group.
MsrA act: activates bovine MsrA enzyme. AID 602163. 0.3% of 360,000 active. activation, % at 10.6 µM. purified bovine MsrA, absorbance read-out; in the data active = activation above about 7.5%
MsrA inhibitor: inhibitors of bovine MsrA; purified bovine MsrA, absorbance read-out; inhibition, % at 15.5 µM; 0.75% of 360,000 active; in the data active = inhibition above about 4.5%
ARFGAP1 inh: inhibits rat ARF GTPase activating protein 1; Q62848; Arfgap1-stimulated ARF1 GTP hydrolysis, GDP FP detection; inhibition, % at 16.5 µM; 0.26% of 360,000 active; AID 651572;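 active = inhibition above a per-plate limit, mean inhibition of low control wells plus 3 SD, cut at about 25% in these data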
Target sequence (Q62848 1-136 limits assumed): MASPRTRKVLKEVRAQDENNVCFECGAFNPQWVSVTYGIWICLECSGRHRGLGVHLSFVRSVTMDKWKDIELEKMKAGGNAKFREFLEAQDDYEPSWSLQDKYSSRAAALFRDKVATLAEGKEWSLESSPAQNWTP
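Material – truncated rat Arfgap1 GAP domain · Buffer or medium – HEPES-based buffer, pH 7.5 · Reagent – human ARF1(Δ1-17)-GTP substrate · Dosing – 16.5 µM single point, 1.26% DMSO · Schedule – GTP hydrolysis reaction 2 h at 25 °C · Technique – GDP detection by fluorescence polarization · Benchmarks – No-Arfgap1 wells (100%) versus DMSO full-reaction wells (0%) · Repeats – single replicate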
ASAP1 GAP inh: ASAP1 ArfGAP inhibition; Q9ULH1; ASAP1-stimulated ARF1 GTP hydrolysis, GDP FP detection; inhibition, % at 16.5 µM; 0.19% of 360,000 active; AID 624377; in the data active = inhibition above about 25%
Target sequence (Q9ULH1 325-724 limits assumed): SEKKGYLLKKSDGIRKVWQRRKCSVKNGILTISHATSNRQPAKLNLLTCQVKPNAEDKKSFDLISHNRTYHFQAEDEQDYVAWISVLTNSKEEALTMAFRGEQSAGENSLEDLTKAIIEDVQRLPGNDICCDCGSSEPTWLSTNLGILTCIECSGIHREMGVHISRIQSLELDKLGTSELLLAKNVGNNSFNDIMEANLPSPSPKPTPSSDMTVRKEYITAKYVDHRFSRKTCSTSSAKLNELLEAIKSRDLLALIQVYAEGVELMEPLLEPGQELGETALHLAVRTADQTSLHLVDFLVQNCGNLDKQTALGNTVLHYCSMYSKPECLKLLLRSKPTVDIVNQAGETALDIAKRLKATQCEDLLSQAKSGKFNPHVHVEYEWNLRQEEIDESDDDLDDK
ARFGAP1 inh conf: rat ARFGAP1 inhibition, confirmed; shares compounds with ARFGAP1 inh; ARFGAP1-stimulated ARF1 GTP hydrolysis, GDP tracer FP; inhibition, % at 16.5 µM; 30% of 890 active;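 active = average inhibition over triplicates above the hit cutoff set in the earlier primary screen, cut at about 25% in these data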
A number is an active result; 0 = inactive; - = not tested or not shown.

SMILES	MsrA act	MsrA inhibitor	ARFGAP1 inh	ASAP1 GAP inh	ARFGAP1 inh conf
COc1cc(/C=N/N=C(/C(=O)c2ccccc2)c2ccccc2)cc(OC)c1O	0	0	0	0	-
Nc1ccc(-c2nc3ccc([N+](=O)[O-])cc3[nH]2)cc1	0	0	0	0	-
C=CCNc1nc(NCCOC)c2sc(-c3ccccc3)cc2n1	0	0	28	0	40
COc1ccc(CCN2C(=NC(C)=O)SC3CS(=O)(=O)CC32)cc1OC (configuration not stated)	0	0	0	0	-
COCCNCc1nc2sc(C)c(-c3ccccc3)c2c(=O)[nH]1	0	0	28	0	0
CCN(CC)S(=O)(=O)c1ccc(N2CCN(C)CC2)c(NC(=O)COc2ccc(F)cc2Cl)c1	0	0	0	0	-
Cc1sc(=NC(=O)c2ccco2)n(C)c1-c1ccccc1	0	0	0	0	-
COc1ccc(CN(C)C(=O)Cn2cnc(C(=O)Nc3ccc(C)c(C)c3)n2)cc1OC	0	0	29	0	0
Cc1cc(C)nc(NC2=NCC(=O)N2c2ccccc2)n1	0	0	0	0	-
O=C(N=Nc1c(O)[nH]c2ccccc12)c1cc(-c2cccs2)[nH]n1	0	0	30	0	32
CCSc1nc2sc3c(c2c(=O)n1-c1ccccc1)CCN(C)C3	0	0	0	0	-
Cn1cc(/C=N/NC(=O)c2ccc(C#N)cc2F)c2ccccc21	0	0	0	0	-
CN(C)c1ccc2nc3ccc(=O)cc-3sc2c1	0	0	0	0	-
C/C(=N/NC(=O)c1cccs1)c1ccc(NC(=O)COc2ccc(Cl)cc2Cl)cc1	0	0	38	0	53
CCCCCCSc1ccc([C@@H]2[C@@H]3C(=O)N(C)C(=O)[C@@H]3[C@]3(C(=O)OC)CCCCN23)cc1	0	0	0	0	-
COc1ccc(Cl)cc1NC(=O)c1nnn(CC(=O)Nc2ccc3c(c2)OCO3)c1N	0	0	94	0	132
Cc1cccc(Cn2c(=O)n(-c3ccc(CC(=O)NCc4ccco4)cc3)c(=O)c3sccc32)c1	0	0	0	0	-
O=S(=O)(NCCS(=O)(=O)N1CCN(c2ccc(F)cc2)CC1)c1ccc(F)cc1	0	0	0	0	-
CC1Cc2ccccc2N1C(=O)COC(=O)c1cc(Br)ccc1O (configuration not stated)	0	0	0	0	-
COc1ccc(NC(=S)N(CCN2CCOCC2)Cc2cc3cc4c(cc3[nH]c2=O)OCCO4)cc1	0	0	0	0	-
C=CCNc1nc(NCc2ccc(N(C)C)cc2)c2sc(-c3ccccc3)cc2n1	0	0	46	0	0
Cc1csc(NC(=O)CCCC(=O)c2ccccc2)n1	0	0	0	0	-
CC[C@@]1(O)C(=O)OCc2c1cc1n(c2=O)Cc2cc3c(CN(C)C)c(O)ccc3nc2-1	0	0	25	0	0
COc1ccc(C(=O)N/C(=C\c2ccccc2)C(=O)NCc2cccnc2)cc1	0	0	25	0	0
O=C(NC(=S)NCc1cccnc1)c1cc(Br)ccc1Cl	0	0	0	0	-
SMILES	MsrA act	MsrA inhibitor	ARFGAP1 inh	ASAP1 GAP inh	ARFGAP1 inh conf
Cc1ccc2nc(NC(=O)/C=C/c3ccc4c(c3)OCO4)sc2c1	0	0	0	0	-
Cc1ccc(S(=O)(=O)N2CCCCC2)cc1NCC(=O)Nc1ccc(Br)cc1F	0	0	0	0	-
O=C(NNC(=S)NC(=O)C12CC3CC(CC(C3)C1)C2)c1ccncc1	0	0	37	0	0
Cc1ccc(S(=O)(=O)NCCC(=O)Nc2cccc(S(=O)(=O)N3CCCC3)c2)cc1C	0	0	34	0	0
Brc1ccc2nc(-c3ccc(CN4CCC5(CC4)CNc4ccccc45)cc3)c(-c3ccccc3)nc2c1	-	0	26	0	0
Cc1ccc(NC2=C/C(=N/S(=O)(=O)c3cccs3)c3ccccc3C2=O)cc1C	0	0	0	0	-
CCOc1ccc(C(=O)N(CN2CCCC2=O)c2cccc(Cl)c2)cc1	0	0	38	0	0
Fc1ccc(-c2nnc(Cc3ccc(Cl)cc3)o2)cc1	0	0	40	0	0
Cc1cccc2nc(-c3cccc(NC(=O)c4ccc(Cl)cc4)c3)cn12	0	0	58	0	0
O=c1[nH]c2ccccc2nc1-c1c[nH]c2ccccc12	0	0	26	0	0
O/N=C\c1ccc2noc(-c3ccc(Cl)cc3)c2c1	0	0	25	0	29
COc1ccc(/C=C2\N=C(c3ccc(C)cc3)OC2=O)cc1	0	0	0	0	-
Cc1ccc2sc(-c3ccc(NC(=O)c4cc(-n5cnnc5)ccc4Cl)cc3)nc2c1	0	0	28	0	0
CNC(=O)c1[nH]nc2c1CCc1ccccc1-2	0	0	0	0	-
CN(C)c1ccc(NC(=O)CSc2nc(N)c(C(=O)Nc3ccc(N(C)C)cc3)s2)cc1	0	0	25	0	0
CC(OC(=O)C1CCN(c2ccc(C(F)(F)F)cn2)CC1)C(=O)Nc1cccc([N+](=O)[O-])c1 (configuration not stated)	0	0	27	0	0
Cc1c(C(=O)NC(=S)N(Cc2ccccc2)c2ccccn2)cccc1[N+](=O)[O-]	0	0	0	0	-
Cc1c(C=O)c(Cl)n(C)c(=O)c1C#N	0	0	28	0	0
CN1C(=O)C(O)(CC(=O)/C=C\c2ccc3c(c2)OCO3)c2ccccc21 (configuration not stated)	0	0	0	0	-
CCN(CC)CCOC(=O)c1ccc(N/C=C(/C#N)c2nc(-c3ccc4c(c3)OCO4)cs2)cc1	0	0	32	0	73
O=C1c2cccc3cccc(c23)C(=O)N1Cc1ccccn1	0	0	0	0	-
C=CCOc1ccc(/C(O)=C2/C(=O)C(=O)N(CCCn3ccnc3)C2c2ccco2)cc1 (configuration not stated)	0	0	0	0	-
CC1=Nc2cc([N+](=O)[O-])ccc2NC(C)(C)C1	0	0	0	0	-
CCN(CC)c1ccc(CNCc2cccs2)cc1	0	0	0	0	-
Cc1ccc(CNC(=O)Cn2c(=O)c3sccc3n(Cc3ccc([N+](=O)[O-])cc3)c2=O)cc1	0	0	36	0	55
COC(=O)c1[nH]c2ccccc2c1NC(=O)CNC1CCCCC1	0	0	0	0	-
CCNc1nc(-c2sc(NC(=O)C(C)(C)C)nc2C)c(-n2cc(-c3ccccc3)nn2)s1	0	0	32	0	0
COC(=O)C1=C(C)OC(N)=C(C#N)C1C1CCCCC1 (configuration not stated)	0	0	26	0	0
COc1ccc(/C=C(/NC(=O)c2ccccc2)C(=O)NCc2ccncc2)cc1	0	0	0	0	-
COc1ccc(NC(=O)Cn2nnc(C(=O)Nc3ccc(F)c(Cl)c3)c2N)cc1	0	0	27	0	36

Screening results: PubChem, The Scripps Research Institute Molecular Screening Center
